# The list is not random: actives were taken first. Their share in the collection is about 3.5%.
# RGS4 act: potentiators or activators of RGS4. HEK293 M3R/inducible RGS4, carbachol calcium flux Fluo4; active compounds read low. 0.92% of 310,000 active. B-score at 10 µM. AID 463111;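 active means B-score of the integrated calcium signal more than 4 SD below the library mean, with starting fluorescence not abnormally high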;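 further: negative B-score means reduced calcium response which marks RGS4 activation or potentiation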
#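 Also added: carbachol at ECmax as muscarinic agonist stimulus; Assay system: HEK293 cells with stable M3R and inducible RGS4; Timing: overnight RGS4 induction, 30 min dye load 37 °C, 20 min compound RT; Measured by: Fluo4-AM (2 µM) calcium-flux fluorescence, kinetic read.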
# MrgX1 PAM: allosterically activates human MrgX1 receptor signaling. Q96LB2. MrgX1-HEK293, Fluo-4 calcium flux, FDSS; active compounds read high. B-score at 10 µM. 0.63% of 310,000 active. AID 588675;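 active means plate-corrected calcium response at least 3 library SD above typical, normal starting fluorescence, not activating the receptor alone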;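 further: compound read alongside a low EC10 to EC30 dose of BAM8-22 agonist; peak minus trough fluorescence over baseline measured at the second addition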
# Target sequence (Q96LB2 whole entry, looked up): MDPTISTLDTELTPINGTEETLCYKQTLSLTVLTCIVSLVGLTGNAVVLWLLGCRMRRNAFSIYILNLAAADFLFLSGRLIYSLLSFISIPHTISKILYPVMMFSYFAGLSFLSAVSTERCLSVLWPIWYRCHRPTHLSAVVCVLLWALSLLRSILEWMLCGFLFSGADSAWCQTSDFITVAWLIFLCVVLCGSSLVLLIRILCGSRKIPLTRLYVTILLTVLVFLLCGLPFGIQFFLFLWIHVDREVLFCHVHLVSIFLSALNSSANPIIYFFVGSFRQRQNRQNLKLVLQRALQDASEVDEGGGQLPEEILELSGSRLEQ
# MrgX1 agonist: human MrgX1 receptor agonism, primary screen. AID 588627. B-score at 10 µM. 0.44% of 310,000 active. Q96LB2. MrgX1-HEK293 cells, Fluo-4 calcium fluorescence, agonist mode; active compounds read high;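 active means calcium response B-score plate-corrected fluorescence ratio at least 3 library SD, with starting fluorescence B-score inside 5 SD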
#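 Test system: HEK293 cells stably expressing human MrgX1 receptor; amount: 15,000 cells per well; doses: compound delivered in addition one of three; times: overnight plating before 1 h dye loading; detection: Fluo-4 NW calcium-flux fluorescence, kinetic read; read-out basis: B-scored fluorescence response ratio; controls: positive and negative controls per plate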
# MrgX1 antag: human MrgX1 receptor antagonism, primary screen | Q96LB2 | MRGX1-HEK293 calcium flux, Fluo-4, BAM8-22 antagonism; active compounds read low | B-score at 10 µM | 1.3% of 310,000 active;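 active means calcium-response B-score plate-corrected more than 3 library SD below zero, starting fluorescence within 5 deviations, no agonist response on first addition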;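 further: peak minus trough fluorescence over baseline after final BAM8-22 challenge near maximal dose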
# RGS4 block: human RGS4 inhibition. P49798. HEK293 M3R/RGS4 inducible, Fluo-4 calcium flux; active compounds read high; triggered by carbachol at its EC20. B-score at 10 µM. 0.45% of 310,000 active;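 active means B-score, a plate-corrected calcium signal, over three deviations above library mean, with baseline fluorescence within five deviations of library mean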;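 further: RGS4 expression induced by doxycycline in cells with stable M3 receptor; B-score is computed from the integrated fluorescence ratio over baseline after carbachol; higher B-score means a larger calcium signal and so more RGS4 inhibition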
# Target sequence (P49798 whole entry, looked up): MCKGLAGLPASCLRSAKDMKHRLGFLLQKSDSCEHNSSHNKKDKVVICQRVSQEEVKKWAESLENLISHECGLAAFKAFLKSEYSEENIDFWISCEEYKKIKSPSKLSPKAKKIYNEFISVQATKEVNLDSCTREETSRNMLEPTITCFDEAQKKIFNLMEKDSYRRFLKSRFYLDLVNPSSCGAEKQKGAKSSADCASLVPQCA
# Starred values were filed as active, the others as inactive; i = inactive; . = no result given.
SMILES,RGS4 act,MrgX1 PAM,MrgX1 agonist,MrgX1 antag,RGS4 block
O=C(O)c1c[nH]c2ccc(F)cc2c1=O,i,i,i,i,i
COc1ccc(OC)c(S(=O)(=O)N2CCC3(CC2)OCCN3S(=O)(=O)c2cccs2)c1,-7.5*,i,i,i,i
CC(NC(=O)COc1cccnc1[N+](=O)[O-])c1ccc(Cl)cc1 (stereo not given),-8.1*,i,i,i,i
COc1ccnc(CSC(N)=Nc2ccccc2OC)c1,i,i,i,i,i
Clc1ccc2c(c1)CCc1cccnc1C2=C1CCNCC1,-7.2*,i,i,i,i
Cc1ccc(Nc2nc(N)c([N+](=O)[O-])c(NCCO)n2)cc1,i,8*,i,i,i
COc1ccc(C2=NN(C(=O)C(O)c3ccccc3)C(O)(C(F)(F)F)C2)cc1 (stereo not given),i,i,29*,i,i
CCOc1ccccc1-c1nnc(SCC(=O)NC2CC2)n1CC,i,i,i,i,i
CCCCC(=O)N/N=C(\C)c1cccc(NC(=O)C2CC2)c1,i,i,i,-5.6*,i
O=C(COc1ccccc1)Nc1ccccc1N1CCCCC1,i,i,i,i,i
Fc1ccc(OCCOCCN2CCCC2)cc1,i,i,i,i,i
C#CCOCCOCCOCCNc1nc(N2CCN(C(=O)CCCCCCCCCCNC(=O)Cn3cc(C[C@@H](C)O)nn3)CC2)nc(N2CCN(C(=O)CCCCCCCCCCNC(=O)[C@@H]([C@H](C)CC)n3cc(CCCCCN)nn3)CC2)n1,.,6.9*,i,i,.
COCCN(CCOC)c1nc(-c2ccc(Cl)cc2)nc2ccccc12,-7.3*,i,i,i,i
O=C(CN(Cc1ccc(F)cc1)C(=O)Cn1nnc2ccccc21)NCC1CCCO1 (stereo not given),i,17*,i,i,i
CN(CC(=O)O)S(=O)(=O)c1ccc2c(c1)NC(=O)CC(=O)N2,i,i,i,i,i
Cc1ccc(NS(=O)(=O)c2cccc([N+](=O)[O-])c2)nc1,i,i,i,i,i
CCN(CC)S(=O)(=O)c1ccc(O)c(C(=O)OCC(=O)N2CCCC2)c1,i,i,i,i,i
C[C@H]1CC[C@]2(O[C@H](CCO)C[C@@H](O)[C@@H]2O)O1,i,i,i,i,i
O=C(CSc1nnc2ccc(-c3ccc(Br)cc3)nn12)NCC1CCCO1 (stereo not given),i,i,i,i,i
COc1ccccc1N1CCN(C(=O)CN2C(=O)c3ccccc3S2(=O)=O)CC1,i,i,i,i,i
Cc1nc2c(c(C)nn2-c2ccccc2)c(C)c1CCC(=O)Nc1ccc(CN2CCCC2)cc1,i,12*,i,i,i
CC(C)(C)c1ccc(/C=C/C(=O)N2CCN(c3ncccn3)CC2)cc1,i,i,i,-6.3*,i
COC(=O)C1=CN(C2CC2)C=C(C(=O)OC)C1c1ccc(C(=O)OC)cc1,i,i,i,i,i
O=C(/C=C/c1ccccc1)NC(=S)Nc1ccc2c3c(cccc13)CC2,i,i,i,-14*,i
CCN(CC)c1ccc(/C=C(\C#N)c2ccccn2)cc1,i,i,i,-9.1*,i
SMILES,RGS4 act,MrgX1 PAM,MrgX1 agonist,MrgX1 antag,RGS4 block
N#C/C(=C\c1ccc2c(c1)OCCO2)C(=O)Nc1nccs1,i,i,52*,i,i
COc1ccc(-c2csc(NC(=O)CN3C(=O)C4CC=CCC4C3=O)n2)cc1OC (stereo not given),i,i,48*,i,i
COc1ccccc1-c1cnn2c(NCc3ccccc3)cc(C)nc12,-7.3*,i,i,i,i
Cc1nc2ccccn2c1C(=O)N/N=C/c1ccc([N+](=O)[O-])o1,i,i,i,-6*,i
Cc1ccc(S(=O)(=O)N2[C@@H](c3ccccc3F)C(C(=O)O)=CC[C@H]2c2ccc3c(c2)OCO3)cc1,.,14*,i,i,.
COC(=O)c1sccc1NC(=O)c1cc(-c2cc(C)ccc2C)nc2ccccc12,i,i,i,i,i
Cc1cn([C@H]2C=C[C@@H](CO)O2)c(=O)[nH]c1=O,i,9.4*,i,i,i
O=[N+]([O-])c1cccc(S(=O)(=O)N/N=C\c2ccc3c(c2)OCO3)c1,i,13*,i,i,i
COCC(=O)NNC(=S)Nc1cccc(C)c1C,i,i,i,-5.1*,i
CCn1c(C)c(C)c2cc(C(=O)NCCCN3CCCCC3C)ccc21 (stereo not given),i,i,i,i,i
CC(C)(C)C(=O)O/N=C(\N)c1c(Cl)cccc1Cl,-9.1*,i,i,i,i
COc1cc(C(c2c(O)nc(SC)[nH]c2=O)c2c(O)nc(SC)[nH]c2=O)cc(OC)c1OC,i,i,i,-4.7*,i
O=C(c1ccc(Sc2ccc(F)cc2)c([N+](=O)[O-])c1)N1CCOCC1,i,i,i,i,i
CCC(CC)C(=O)Nc1nnc(SCC(=O)NC2CCCCC2)s1,i,i,i,i,i
Cc1cccc(CN2CCCC(C(=O)Nc3ccc(-c4cscn4)cc3)C2)c1 (stereo not given),-7.3*,i,i,i,i
CCC1CCCCN1CCCNC(=O)c1ccc2c(c1)N(Cc1c(F)cccc1Cl)C(=O)CS2 (stereo not given),-8.2*,i,i,i,i
COc1cc2nc(Nc3ccc(C)c(Cl)c3)nc(N)c2cc1OC,i,i,i,i,i
CC1(c2ccccc2)CC(C)(C)n2c(O)c(C3=NC(=S)NC3=O)c3cccc1c32 (stereo not given),i,i,i,i,i
CC(C)(C)c1ccc(/C=C/C(=O)Nc2nncs2)cc1,i,i,i,-4.8*,i
O=C(CSc1n[nH]c(=O)n1C1CC1)Nc1ccccc1,i,i,i,i,i
Fc1cccc(Cl)c1CNC(c1ccccc1)c1ccccc1,-7*,i,i,i,i
Cc1nc2ccccn2c1C(=O)N/N=C/c1ccc([N+](=O)[O-])cc1,i,i,i,i,i
O=C(Nc1cccc(Cl)c1)C1C2CCC3C(CCC21)C3(Cl)Cl (stereo not given),-7.5*,i,i,i,i
O=C(NC1CCCCCC1)c1cccnc1Sc1ccccc1,i,i,i,i,i
CC(OC(=O)c1nc(Cl)ccc1Cl)C(=O)c1ccccc1 (stereo not given),i,i,i,i,i

# Compound activity deposited in PubChem by Johns Hopkins Ion Channel Center.
